Consider eleven molecules from ChEMBL document CHEMBL1135879 (J Med Chem, 2002).

pKi: −log10 of the molar value.

Assay [1] deals with T1, Amine oxidase [flavin-containing] B (Bos taurus, UniProt P56560).
T1 sequence (P56560 whole entry): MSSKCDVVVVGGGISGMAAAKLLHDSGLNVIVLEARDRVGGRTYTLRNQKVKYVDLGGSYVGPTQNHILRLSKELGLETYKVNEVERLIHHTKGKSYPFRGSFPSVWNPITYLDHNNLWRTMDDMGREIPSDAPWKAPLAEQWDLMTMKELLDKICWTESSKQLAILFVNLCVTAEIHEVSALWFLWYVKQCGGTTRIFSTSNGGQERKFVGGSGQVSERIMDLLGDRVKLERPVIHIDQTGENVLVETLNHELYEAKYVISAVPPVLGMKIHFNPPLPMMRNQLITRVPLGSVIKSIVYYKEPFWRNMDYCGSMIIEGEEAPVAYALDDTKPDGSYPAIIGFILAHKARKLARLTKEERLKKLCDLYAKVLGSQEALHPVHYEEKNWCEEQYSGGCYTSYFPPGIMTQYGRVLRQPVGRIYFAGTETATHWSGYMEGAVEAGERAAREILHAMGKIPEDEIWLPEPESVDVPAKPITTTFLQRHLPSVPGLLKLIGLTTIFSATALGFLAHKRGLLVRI
In words: Inhibition of bovine brain mitochondrial Monoamine oxidase B (MAO-B) compared to toloxatone. The procedure, abridged: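 Bovine brain mitochondrial fractions were isolated by the Basford method. To leave MAO-B activity, fractions were preincubated 30 min at 38 °C with 1 μM clorgyline. Inhibitors in DMSO were preincubated 30 min before kynuramine was added, then incubated 30 min more. Fluorimetric read-out was used and Ki values determined.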

For assay [2], the target named is T2, Amine oxidase [flavin-containing] A (Bos taurus, UniProt P21398).
T2 sequence (P21398 whole entry): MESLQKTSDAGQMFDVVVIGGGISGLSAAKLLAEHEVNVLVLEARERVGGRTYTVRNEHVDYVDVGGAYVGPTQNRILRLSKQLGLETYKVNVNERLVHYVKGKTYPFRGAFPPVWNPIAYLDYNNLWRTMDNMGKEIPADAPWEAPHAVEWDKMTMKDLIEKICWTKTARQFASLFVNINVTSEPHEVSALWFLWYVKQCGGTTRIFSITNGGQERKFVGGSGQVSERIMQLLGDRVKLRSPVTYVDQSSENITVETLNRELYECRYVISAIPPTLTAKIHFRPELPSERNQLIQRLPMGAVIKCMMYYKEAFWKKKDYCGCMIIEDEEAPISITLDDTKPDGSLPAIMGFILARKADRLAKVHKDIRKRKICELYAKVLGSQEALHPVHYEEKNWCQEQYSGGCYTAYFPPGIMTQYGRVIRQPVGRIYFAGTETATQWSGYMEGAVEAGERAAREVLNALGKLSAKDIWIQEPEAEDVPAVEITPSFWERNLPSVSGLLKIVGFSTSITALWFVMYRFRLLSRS
In words: Inhibition of bovine brain mitochondrial Monoamine oxidase A (MAO-A) compared to toloxatone. An outline of the steps:
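Bovine brain mitochondria were isolated by the Basford method. To isolate MAO-A, fractions were preincubated 30 min at 38 °C with 1 μM L-deprenyl. Inhibitors in DMSO were preincubated 30 min, then kynuramine substrate was added, with 30 min further incubation. Product was read fluorimetrically and Ki values derived.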

Usually pKi stands for the negative decadic logarithm of the Ki, by convention in mol/L. A higher pKi goes with a small Ki. As to `O=C1O[C@H](CO)CN1n1cccc1`, the pKi in assay [1] was 5.70; in assay [2], 5.92.
In the same order, the values of `NC[C@@H]1CN(n2cccc2)C(=O)O1` are 4.47 and 5.92.
Consider `O=C1O[C@@H](CO)CN1n1cccc1`, for which the pKi in assay [1] was 5.05; in assay [2], 7.05.
Take `O=C1O[C@@H](CO)CN1n1cccc1.O=C1O[C@H](CO)CN1n1cccc1`: the figures for the pKi in assay [1] and in assay [2] were 5.70 and 6.57, respectively.
Turning to `NC[C@H]1CN(n2cccc2)C(=O)O1`, the negative logarithm of the Ki (pKi) in assay [1] is 5.36; in assay [2] it was 4.28.
For the molecule `[N-]=[N+]=NC[C@H]1CN(n2cccc2)C(=O)O1`, the results for the pKi in assay [1] and in assay [2] were 3.70 and 6.70, respectively.
In the case of `COC[C@H]1CN(n2cccc2)C(=O)O1`, the figures for the pKi in assay [1] and in assay [2] were 4.30 and 8.31, respectively.
On to `COC[C@@H]1CN(n2cccc2)C(=O)O1`, for which the pKi in assay [1] was 4.64; in assay [2] it was 6.00.
In the same order, the values of `CN(C)C[C@H]1CN(n2cccc2)C(=O)O1` are 3.85 and 4.40.
`[N-]=[N+]=NC[C@@H]1CN(n2cccc2)C(=O)O1`: the negative-log Ki (pKi) is 4.62 in assay [1] and 5.60 in assay [2].
`COC[C@@H]1CN(c2ccc(OCC[C@H](O)C(F)(F)F)cc2)C(=O)O1` [(R/R)BEFLOXATONE]: the negative-log Ki (pKi) in assay [1] was 6.66; in assay [2], 8.60.
